Assay outcomes: PubChem, several laboratories
A selection: hits, their analogues and other compounds. The true share with any hit is near 27%.
HIV Rev-RRE inh: inhibitors of HIV-1 Rev-RRE RNA interaction; inhibition, % at 8 µM; P05866; hit rate 0.79% among 97,000; AID 704; Rev peptide-RRE RNA binding, FRET;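 active = inhibition above the screen-wide mean plus 3 SD, cut at about 35% in these data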
Target sequence (P05866 whole entry, looked up): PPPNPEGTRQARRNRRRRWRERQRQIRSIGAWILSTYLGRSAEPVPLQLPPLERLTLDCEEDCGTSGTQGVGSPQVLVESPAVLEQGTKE
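Material: labelled RRE RNA duplex and labelled Rev peptide / Buffer or medium: HEPES pH 7.5 salt buffer with EDTA / Compound dosing: single point, 8 µM final nominal compound concentration / Benchmarks: DMSO low control, neomycin B high control / Timing: 5 min preincubation and 15 min binding, 25 °C / Technique: FRET fluorescence readout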
CYP2C9 act: activators of human CYP2C9; recombinant CYP2C9, luciferin-H conversion, luminescence; stronger effect = higher value; factor 1 = untreated enzyme, 0 = blocked; activation factor at 5 µM; hit rate 1.4% among 96,000;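 active = activation factor of 2 or more for CYP2C9 at a 5 µM dose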
CYP2C19 activ: cytochrome P450 2C19 (human) activation; recombinant CYP2C19, luciferin-H EGE luminescence; stronger effect = higher value; 0 = fully inhibited enzyme, 1 = untreated enzyme; 96,000 tested, under 10 active; AID 1025; activation factor at 5 µM;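 active = activation factor of at least 2 at 5 µM in the primary screen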
Target sequence (P33261 whole entry, looked up): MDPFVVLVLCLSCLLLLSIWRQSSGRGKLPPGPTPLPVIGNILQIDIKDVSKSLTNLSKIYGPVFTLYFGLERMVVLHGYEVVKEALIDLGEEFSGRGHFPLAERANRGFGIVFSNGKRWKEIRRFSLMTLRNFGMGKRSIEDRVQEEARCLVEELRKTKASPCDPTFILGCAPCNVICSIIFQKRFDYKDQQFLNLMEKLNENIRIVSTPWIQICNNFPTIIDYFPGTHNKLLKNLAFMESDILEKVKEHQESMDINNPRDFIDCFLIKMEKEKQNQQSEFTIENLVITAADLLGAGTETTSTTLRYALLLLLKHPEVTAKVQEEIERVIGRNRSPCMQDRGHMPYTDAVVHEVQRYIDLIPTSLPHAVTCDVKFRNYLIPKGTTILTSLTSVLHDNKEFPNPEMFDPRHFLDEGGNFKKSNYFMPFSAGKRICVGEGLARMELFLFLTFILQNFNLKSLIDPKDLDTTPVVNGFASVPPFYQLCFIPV
Cav32 inh: blocks human Cav3.2 T-type calcium channel | B-score at 10 µM | AID 449739 | Cav3.2-expressing cells, Fluo-4 calcium fluorescence FDSS; stronger effect = lower value | O95180 | hit rate 4% among 100,000;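 active = single-dose well whose peak fluorescence ratio is a statistical outlier from its plate by either plate-standardised score or position-corrected B-score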
CYP2C9 inh: human CYP2C9 inhibition; inhibition, % at 5 µM; CYP2C9 Supersomes, luciferin-H conversion, luminescence; AID 777; hit rate 20% among 96,000;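 active = blocking of liver enzyme CYP2C9 beyond about 50% at 5 µM, limit read from the data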
CYP2C19 inh: inhibitors of human CYP2C19; CYP2C19 Supersomes, luciferin-H EGE luminescence, 30 min; hit rate 21% among 96,000; inhibition, % at 5 µM; AID 778;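 active = CYP2C19 inhibition above a set limit at 5 µM in the primary screen, cut at about 50% in these data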
Numbers stand for hits; i = inactive; nt = no result given.

SMILES	HIV Rev-RRE inh	CYP2C9 act	CYP2C19 activ	Cav32 inh	CYP2C9 inh	CYP2C19 inh
C=CCn1c(SCC(=O)c2ccc(Br)cc2)nnc1C(CC(C)C)NC(=O)c1cccs1 (configuration not stated)	i	i	i	i	i	i
CCOC(=O)C1=C(C)Nc2ncnn2C1c1cccnc1 (configuration not stated)	i	i	i	i	i	i
COc1ccc(OC)c(NC(=O)Cn2c(CCC(=O)O)ccc2-c2cccs2)c1	i	i	i	nt	i	i
COc1ccc(S(=O)(=O)N2CCC(O)(c3ccc(Cl)cc3)CC2)cc1	i	2.3	i	i	i	68
CCOc1ccc(-c2nc(-c3ccccc3C)no2)cc1	i	i	i	i	i	i
O=C(CN(Cc1cccs1)C(=O)CNC(=O)c1ccco1)NC1CCCCC1	i	i	i	i	50.0	i
CN1CCN(C(=O)CSc2nc(-c3ccncc3)ccc2C#N)CC1	nt	i	i	nt	i	i
C(=N\Nc1nc(-c2ccccc2)cs1)/c1cccs1	i	i	i	i	i	i
CC[C@H](C)[C@@H]1NC(=O)c2cc([N+](=O)[O-])cc(F)c2OCC[C@@H](C(N)=O)NC(=O)[C@H](CCCCN)NC1=O	nt	nt	nt	i	nt	nt
Cc1ccc(-c2csc3nc4cc(C(=O)NC5CCC(O)CC5)ccc4c(=O)n23)cc1 (configuration not stated)	nt	nt	nt	i	nt	nt
CSc1ccccc1-n1nnnc1SCC(=O)Nc1ccccc1C	i	3.3	i	i	i	87
COc1cccc(C2=CC(c3ccc(OC)c(OC)c3OC)n3nnnc3N2)c1 (configuration not stated)	nt	i	i	i	81	52
CN1CCN(C(=O)CSc2nc(-c3cccs3)cc(-c3cccs3)c2C#N)CC1	nt	i	i	i	78	86
COc1cccc(C(=O)Nc2ncc3c(n2)CC(c2ccc(OC)cc2OC)CC3=O)c1 (configuration not stated)	i	i	i	i	89	80
O=C(COC(=O)CCC(=O)c1cccs1)Nc1cc(S(=O)(=O)N2CCOCC2)ccc1Cl	i	i	i	i	79.8	i
Cc1ccc(-c2nn3c(C)nnc3c3ccccc23)cc1S(=O)(=O)NCc1ccccc1	i	i	i	i	i	i
Cc1ccc(CNC(=O)C2CCCN(S(=O)(=O)c3cccnc3)C2)cc1 (configuration not stated)	i	i	i	i	i	i
CC(=O)N1c2ccccc2C(C)CC12CCCCC2 (configuration not stated)	i	nt	nt	i	nt	nt
Cc1ccc(C)c(S(=O)(=O)N2CCN(CC(=O)N3CCc4ccccc4C3)CC2)c1	i	3.4	i	i	i	81
CN(C)S(=O)(=O)N(CC(=O)Nc1ccccc1F)c1ccccc1	i	nt	nt	i	nt	nt
CCOC(=O)c1c(C)[nH]c(C)c1C(=O)CSc1nnc(-c2ccco2)n1Cc1ccccc1	i	i	i	i	98.1	98.8
COC(=O)CN1C(=O)C(O)(CC(=O)c2ccc(C)cc2)c2cc(Br)ccc21 (configuration not stated)	nt	i	i	i	i	i
O=C(CC1(O)C(=O)Nc2ccccc21)c1cccnc1 (configuration not stated)	i	i	i	i	i	i
COc1ccc(CCNC(=O)NC23CC4CC(CC(C4)C2)C3)cc1OC	i	i	i	i	i	i
COc1ccc(NC(=O)c2c(-c3ccccc3)noc2C)c(OC)c1	i	i	i	i	i	i
SMILES	HIV Rev-RRE inh	CYP2C9 act	CYP2C19 activ	Cav32 inh	CYP2C9 inh	CYP2C19 inh
Cc1sc2nc(CN(Cc3cccs3)C(=O)C3CC3)[nH]c(=O)c2c1C	i	i	i	i	88	97
C=CCOc1ccc(CN(C)CC(=O)N(CC(C)C)c2c(N)n(CC(C)C)c(=O)[nH]c2=O)cc1	i	i	i	i	i	i
c1ccc(COc2ccc(CNn3cnnc3)cc2)cc1	i	i	i	i	i	i
COC(=O)c1cc2ccc(OC)c(OC)c2c(=O)s1	i	i	i	i	i	56.7
COc1cc(C2Nc3ccc4ncccc4c3C3=C2C(=O)CCC3)ccc1O (configuration not stated)	nt	i	i	i	66	91
CCOC(=O)N1CCC(NS(=O)(=O)c2cc(Br)cnc2N)CC1	i	i	i	i	79	i
CCc1nnc(NC(=O)CSc2nnc(CNc3ccc(Cl)cc3)o2)s1	i	i	i	-4.03	i	i
COc1cc(CNCCc2c[nH]c3ccccc23)ccc1OCc1ccc(F)cc1	i	i	i	i	i	63
COC(=O)c1c(NC(=O)CSc2nnc(CNc3ccc(Cl)cc3)o2)sc(C)c1C	i	i	i	i	i	i
Cc1cccc(-c2nnc3sc(-c4ccccc4)nn23)c1	i	i	i	i	i	i
NC(=O)CN1CCOCCOCCN(CC(N)=O)CCOCC1	i	i	i	i	55	i
CCn1c(SCC(=O)N2CCN(c3ccccc3)CC2)nnc1-c1ccoc1C	i	i	i	i	i	i
O=C(O)c1cccc(NC(=O)C23CC4CC(C2)CC(n2cnc(Cl)n2)(C4)C3)c1	i	i	i	i	70.9	61.7
CC(=O)c1ccc(N2CCN(C(=S)Nc3cccc(F)c3)CC2)cc1	i	i	i	i	i	i
Cc1cccc(/C=C/C(=O)c2cc(Br)ccc(=O)c2O)c1	37	i	i	i	i	i
COc1ccc([N+](=O)[O-])cc1NC(=S)NC(NC(=O)Cc1ccc(OC)c(OC)c1)C(Cl)(Cl)Cl (configuration not stated)	i	i	i	i	58	i
COc1ccc(-n2c(O)cnc2Nc2nc(C)cc(C)n2)cc1OC	i	i	i	nt	i	i
c1ccc(Cc2nn3c(C4COc5ccccc5O4)nnc3s2)cc1 (configuration not stated)	i	i	i	i	54.6	54.4
CCCCCCCC1(C)NC(=O)N(c2ccccc2)N1 (configuration not stated)	i	i	i	i	i	57
CCOC(=O)Cc1csc(NC(=O)CSc2nnnn2-c2ccc(F)cc2)n1	i	i	i	-4.47	i	i
O=S(=O)(c1ccc(Cl)cc1)N1CCCC1c1nc(-c2ccc(Cl)cc2)no1 (configuration not stated)	i	nt	nt	i	nt	nt
CCOC(=O)C1=C(C)NC(=O)CC1c1ccccc1 (configuration not stated)	i	i	i	i	i	i
O=C(CCCOc1ccccc1)N1CCN(c2ccccc2)CC1	i	i	i	-4.3	78	62
Cc1sc2nc(C3CC3)nc(NCCNS(C)(=O)=O)c2c1C	i	i	i	i	76	i
CCc1nc(SCC(=O)NCc2ccco2)c2c(=O)n(C)c(=O)n(C)c2n1	i	i	i	i	i	i
SMILES	HIV Rev-RRE inh	CYP2C9 act	CYP2C19 activ	Cav32 inh	CYP2C9 inh	CYP2C19 inh
O=C(NCc1ccccc1)c1ccc(/C=N/O)nc1	nt	i	i	i	i	63.4
c1ccc(-c2nc(NC3CC3)nc(-n3ccnc3)n2)cc1	i	i	i	i	i	i
COc1ccc(-n2nnnc2/C=C\Nc2ccccc2C(=O)c2ccccc2)cc1	i	i	i	i	i	51
C=CCn1c(SCC(=O)N2CCc3ccccc3C2)nc2ccccc2c1=O	i	i	i	i	95	74
O=C(CCN1CCc2ccccc2C1)Nc1ccc(F)cc1	i	i	i	i	i	61.0
COc1ccc(-c2[nH]ncc2-c2cnn(-c3ccccc3)c2)c(O)c1	i	i	i	i	82.4	69.4
